Test results published in ChEMBL document CHEMBL4145619, “Computer-Assisted Discovery of Retinoid X Receptor Modulating Natural Products and Isofunctional Mimetics” (J Med Chem, 2018).
Active and inactive are the calls of the source. The rule behind the calls is not given here.

What was measured:
Type in all cases: cell-based
[1] = target: T1, Bile acid receptor (Homo sapiens) (UniProt Q96RI1); test: Transactivation of human Gal4-fused FXR LBD expressed in HEK293T cells at 30 uM after 12 to 14 hrs by dual-glo luciferase assay
T1 sequence (whole entry): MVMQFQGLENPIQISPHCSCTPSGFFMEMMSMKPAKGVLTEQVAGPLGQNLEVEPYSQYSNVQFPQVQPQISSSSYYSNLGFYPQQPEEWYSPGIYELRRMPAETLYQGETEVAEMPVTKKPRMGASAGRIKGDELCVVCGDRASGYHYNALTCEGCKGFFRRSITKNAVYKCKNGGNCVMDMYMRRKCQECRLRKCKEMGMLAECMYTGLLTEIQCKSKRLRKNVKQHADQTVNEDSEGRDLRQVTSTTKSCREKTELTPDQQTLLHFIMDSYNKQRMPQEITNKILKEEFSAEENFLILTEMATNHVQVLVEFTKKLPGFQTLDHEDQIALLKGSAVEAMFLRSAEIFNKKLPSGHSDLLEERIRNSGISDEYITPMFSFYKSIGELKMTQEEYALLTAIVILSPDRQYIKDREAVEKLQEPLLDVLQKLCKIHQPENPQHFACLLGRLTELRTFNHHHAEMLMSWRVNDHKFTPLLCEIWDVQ
Outline: (§1)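 Single-concentration selectivity profiling in Gal4-hybrid reporter gene assays in HEK293T cells. Each nuclear receptor construct (RAR, PPAR, LXR, FXR, CAR, VDR, PXR, RXR) was tested at 30 μM.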

[2] = target: T2, Oxysterols receptor LXR-beta (Homo sapiens) (UniProt P55055); test: Transactivation of human Gal4-fused LXRbeta LBD expressed in HEK293T cells at 30 uM after 12 to 14 hrs by dual-glo luciferase assay; outline: as §1
T2 sequence (whole entry): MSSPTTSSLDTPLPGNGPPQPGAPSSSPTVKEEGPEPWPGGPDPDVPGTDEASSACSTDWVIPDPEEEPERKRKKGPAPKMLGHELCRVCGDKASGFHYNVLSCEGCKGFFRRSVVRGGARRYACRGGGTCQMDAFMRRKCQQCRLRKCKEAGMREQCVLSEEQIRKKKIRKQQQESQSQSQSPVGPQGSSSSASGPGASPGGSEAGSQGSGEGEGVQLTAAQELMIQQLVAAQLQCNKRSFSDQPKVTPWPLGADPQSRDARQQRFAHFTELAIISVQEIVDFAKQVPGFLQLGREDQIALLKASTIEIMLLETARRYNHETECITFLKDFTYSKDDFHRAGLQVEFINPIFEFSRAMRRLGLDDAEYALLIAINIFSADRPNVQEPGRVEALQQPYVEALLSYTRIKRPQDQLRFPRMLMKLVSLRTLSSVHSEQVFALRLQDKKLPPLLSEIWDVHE

[3] = target: Retinoid X receptor (Homo sapiens) (UniProt P28702+P48443+P19793); test: Transactivation of RXR in human HepG2 cells assessed as induction of ABCA1 mRNA expression at 30 uM after 8 hrs by qRT-PCR analysis
Retinoid X receptor (Homo sapiens), sequence (P48443 whole entry, looked up, one chain of several): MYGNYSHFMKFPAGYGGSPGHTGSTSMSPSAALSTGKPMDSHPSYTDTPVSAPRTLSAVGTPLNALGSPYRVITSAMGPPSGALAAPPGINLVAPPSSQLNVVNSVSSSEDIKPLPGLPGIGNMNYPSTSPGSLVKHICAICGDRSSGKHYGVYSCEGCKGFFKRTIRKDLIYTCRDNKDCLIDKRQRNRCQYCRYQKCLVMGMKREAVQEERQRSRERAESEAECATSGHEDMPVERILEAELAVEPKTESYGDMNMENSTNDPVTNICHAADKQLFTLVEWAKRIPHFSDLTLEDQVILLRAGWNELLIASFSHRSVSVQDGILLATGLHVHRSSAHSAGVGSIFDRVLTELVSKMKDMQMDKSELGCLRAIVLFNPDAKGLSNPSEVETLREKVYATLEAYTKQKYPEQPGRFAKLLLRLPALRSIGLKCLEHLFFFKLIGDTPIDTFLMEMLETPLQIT
Outline: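 HepG2 cells were treated and ABCA1 or ApoE mRNA levels measured. Results are given as mean fold induction versus 0.1% DMSO vehicle ± SEM, n = 3. Significance was set at p < 0.05, 0.01 or 0.001.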

[4] = target: T3, Retinoic acid receptor RXR-alpha (Homo sapiens) (UniProt P19793); test: Transactivation of human Gal4-fused RXRalpha LBD expressed in HEK293T cells after 12 to 14 hrs by dual-glo luciferase assay relative to bexarotene
T3 sequence (whole entry): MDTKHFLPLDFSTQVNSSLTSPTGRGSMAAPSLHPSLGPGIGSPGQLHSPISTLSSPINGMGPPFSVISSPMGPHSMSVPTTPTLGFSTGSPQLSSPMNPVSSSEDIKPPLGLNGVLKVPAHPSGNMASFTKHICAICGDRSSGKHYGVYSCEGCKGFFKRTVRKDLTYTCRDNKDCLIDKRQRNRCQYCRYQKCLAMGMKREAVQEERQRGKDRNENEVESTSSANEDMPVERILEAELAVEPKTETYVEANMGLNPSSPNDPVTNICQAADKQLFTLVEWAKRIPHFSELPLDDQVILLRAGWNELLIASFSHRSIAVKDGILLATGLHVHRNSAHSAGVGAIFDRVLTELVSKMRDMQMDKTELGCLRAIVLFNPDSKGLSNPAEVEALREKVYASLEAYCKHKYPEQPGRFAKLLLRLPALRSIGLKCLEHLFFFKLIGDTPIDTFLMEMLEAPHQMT

[5] = target: T4, Retinoic acid receptor RXR-beta (Homo sapiens) (UniProt P28702); test: Transactivation of human Gal4-fused RXRbeta LBD expressed in HEK293T cells at 30 uM after 12 to 14 hrs by dual-glo luciferase assay; outline: as §1
T4 sequence (whole entry): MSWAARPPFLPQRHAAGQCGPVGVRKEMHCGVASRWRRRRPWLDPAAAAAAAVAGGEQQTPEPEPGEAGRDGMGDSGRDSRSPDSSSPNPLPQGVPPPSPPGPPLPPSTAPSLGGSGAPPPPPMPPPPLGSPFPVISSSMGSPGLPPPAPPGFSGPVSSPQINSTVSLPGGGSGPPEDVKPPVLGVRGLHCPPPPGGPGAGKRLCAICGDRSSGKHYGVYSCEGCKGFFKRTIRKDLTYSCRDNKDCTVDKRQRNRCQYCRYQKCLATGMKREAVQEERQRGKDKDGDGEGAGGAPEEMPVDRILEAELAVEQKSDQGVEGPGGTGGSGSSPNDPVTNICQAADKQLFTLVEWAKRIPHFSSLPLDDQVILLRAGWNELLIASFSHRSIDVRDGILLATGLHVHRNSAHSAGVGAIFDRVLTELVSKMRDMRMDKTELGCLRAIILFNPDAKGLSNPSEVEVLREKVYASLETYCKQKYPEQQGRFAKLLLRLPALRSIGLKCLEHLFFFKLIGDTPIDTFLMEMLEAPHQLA

[6] = target: T5, Peroxisome proliferator-activated receptor alpha (Homo sapiens) (UniProt Q07869); test: Transactivation of human Gal4-fused PPARalpha LBD expressed in HEK293T cells at 30 uM after 12 to 14 hrs by dual-glo luciferase assay; outline: as §1
T5 sequence (whole entry): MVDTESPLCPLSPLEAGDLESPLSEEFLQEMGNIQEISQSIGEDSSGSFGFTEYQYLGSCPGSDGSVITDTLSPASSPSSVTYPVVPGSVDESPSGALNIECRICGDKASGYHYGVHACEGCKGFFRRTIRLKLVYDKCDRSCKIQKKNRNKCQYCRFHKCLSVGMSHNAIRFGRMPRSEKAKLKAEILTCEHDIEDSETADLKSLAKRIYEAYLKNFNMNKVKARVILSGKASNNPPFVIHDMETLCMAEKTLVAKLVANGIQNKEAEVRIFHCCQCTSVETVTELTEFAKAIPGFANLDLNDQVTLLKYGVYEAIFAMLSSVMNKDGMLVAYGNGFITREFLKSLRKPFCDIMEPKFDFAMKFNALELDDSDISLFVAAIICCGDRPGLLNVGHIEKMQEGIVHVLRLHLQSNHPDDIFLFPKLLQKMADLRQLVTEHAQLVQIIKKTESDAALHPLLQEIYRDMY

For CC1=C2[C@H](/C=C(\C)C(=O)O)CC[C@@H](C)[C@H]2CC1 [VALERENIC ACID], the Activity [1] was “inactive”, the Activity [2] was “inactive” and the Activity [3] was “Active”. For the same compound, the fold change (FC) [4] was 9, the Activity [5] was “Active” and the Activity [6] was “inactive”.
